In ChEMBL document CHEMBL1138050, “Furan-2-ylmethylene thiazolidinediones as novel, potent, and selective inhibitors of phosphoinositide 3-kinase gamma” (J Med Chem, 2006):

Tests used:
[1] = target: RAC-alpha serine/threonine-protein kinase (Homo sapiens) (UniProt P31749); experiment: Residual activity at human PKBalpha at 10 uM in presence of 10 uM ATP relative to control
In short: (§1)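 Single-concentration counter-screen across a panel of 80 Ser/Thr and Tyr protein kinases. Compound was tested at 10 µM with ATP at 10 µM. Activity remaining in each kinase is expressed relative to control.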

[2] = target: Mitogen-activated protein kinase 10 (Homo sapiens) (UniProt P53779); experiment: Residual activity at human JNK3 at 10 uM in presence of 10 uM ATP relative to control; in short: as §1
[3] = target: Ribosomal protein S6 kinase alpha-5 (Homo sapiens) (UniProt O75582); experiment: Residual activity at human MSK1 at 10 uM in presence of 10 uM ATP relative to control; in short: as §1
Ribosomal protein S6 kinase alpha-5 (Homo sapiens), sequence (O75582 whole entry, looked up): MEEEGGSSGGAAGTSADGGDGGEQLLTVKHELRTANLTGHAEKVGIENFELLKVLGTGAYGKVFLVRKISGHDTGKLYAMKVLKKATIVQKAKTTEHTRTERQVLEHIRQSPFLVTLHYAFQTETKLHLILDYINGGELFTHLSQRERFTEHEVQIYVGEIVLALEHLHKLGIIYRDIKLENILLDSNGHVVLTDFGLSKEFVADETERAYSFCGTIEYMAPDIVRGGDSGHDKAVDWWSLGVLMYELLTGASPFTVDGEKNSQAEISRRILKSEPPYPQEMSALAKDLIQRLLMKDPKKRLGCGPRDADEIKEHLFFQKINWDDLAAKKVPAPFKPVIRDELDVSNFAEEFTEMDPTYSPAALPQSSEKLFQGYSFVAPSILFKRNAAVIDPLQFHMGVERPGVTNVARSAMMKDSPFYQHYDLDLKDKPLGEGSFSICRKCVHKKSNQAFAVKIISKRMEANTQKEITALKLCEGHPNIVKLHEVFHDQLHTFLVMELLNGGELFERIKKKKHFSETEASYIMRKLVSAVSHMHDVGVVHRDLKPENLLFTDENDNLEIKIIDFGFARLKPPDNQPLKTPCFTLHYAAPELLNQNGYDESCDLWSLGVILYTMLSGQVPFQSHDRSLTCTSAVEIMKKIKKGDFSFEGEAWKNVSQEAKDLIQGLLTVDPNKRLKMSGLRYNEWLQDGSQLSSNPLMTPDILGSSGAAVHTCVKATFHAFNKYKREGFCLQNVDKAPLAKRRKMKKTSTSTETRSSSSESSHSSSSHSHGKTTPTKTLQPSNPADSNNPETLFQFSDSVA

[4] = target: Tyrosine-protein kinase SYK (Homo sapiens) (UniProt P43405); experiment: Residual activity at human Syk at 10 uM in presence of 10 uM ATP relative to control; in short: as §1
[5] = target: Dual specificity mitogen-activated protein kinase kinase 7 (Homo sapiens, UniProt O14733); experiment: Inhibition of human MKK7beta
[6] = target: Glycogen synthase kinase-3 beta (Homo sapiens) (UniProt P49841); experiment: Residual activity at human GSK3-beta at 10 uM in presence of 10 uM ATP relative to control
In short: (§2)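 Panel of Ser/Thr and Tyr protein kinases, each tested with 10 µM compound in the presence of 10 µM ATP; activity expressed relative to control.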

[7] = target: Protein kinase C alpha type (Homo sapiens) (UniProt P17252); experiment: Residual activity at human PKCalpha at 10 uM in presence of 10 uM ATP relative to control; in short: as §1
[8] = target: Proto-oncogene tyrosine-protein kinase Src (Homo sapiens) (UniProt P12931); experiment: Residual activity at human cSRC at 10 uM in presence of 10 uM ATP relative to control; in short: as §1
[9] = target: Glycogen synthase kinase-3 alpha (Homo sapiens) (UniProt P49840); experiment: Residual activity at human GSK3alpha at 10 uM in presence of 10 uM ATP relative to control; in short: as §2
Glycogen synthase kinase-3 alpha (Homo sapiens), sequence (P49840 2-483 limits assumed): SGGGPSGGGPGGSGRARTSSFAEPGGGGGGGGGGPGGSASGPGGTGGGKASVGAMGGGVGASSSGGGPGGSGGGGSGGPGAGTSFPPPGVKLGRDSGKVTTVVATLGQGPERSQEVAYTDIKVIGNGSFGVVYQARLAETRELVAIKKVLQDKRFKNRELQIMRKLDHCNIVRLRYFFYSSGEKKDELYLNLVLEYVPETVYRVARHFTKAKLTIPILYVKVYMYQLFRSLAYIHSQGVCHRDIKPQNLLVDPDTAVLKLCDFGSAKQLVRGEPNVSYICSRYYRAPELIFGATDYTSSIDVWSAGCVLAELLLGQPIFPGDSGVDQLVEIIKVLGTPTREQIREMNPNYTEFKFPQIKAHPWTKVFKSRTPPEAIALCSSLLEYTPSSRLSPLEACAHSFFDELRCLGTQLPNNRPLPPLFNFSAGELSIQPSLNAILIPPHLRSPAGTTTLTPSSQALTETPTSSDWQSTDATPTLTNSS

[10] = target: Mitogen-activated protein kinase 14 (Homo sapiens) (UniProt Q16539); experiment: Residual activity at human SAPK2a at 10 uM in presence of 10 uM ATP relative to control; in short: as §1
[11] = target: Serine/threonine-protein kinase Chk2 (Homo sapiens) (UniProt O96017); experiment: Residual activity at human Chk2 at 10 uM in presence of 10 uM ATP relative to control; in short: as §2
[12] = target: Cyclin-dependent kinase 1/cyclin B1 (Homo sapiens) (UniProt P06493+P14635); experiment: Residual activity at human CDK1/CyclinB at 10 uM in presence of 10 uM ATP relative to control; format: protein-complex assay; in short: as §2
[13] = Metabolism in rat microsome after 1 hr; format: ADME; conditions: microsomes, read-out: Activity
[14] = target: Mitogen-activated protein kinase 11 (Homo sapiens) (UniProt Q15759); experiment: Residual activity at human SAPK2b at 10 uM in presence of 10 uM ATP relative to control; in short: as §1
[15] = target: Receptor-type tyrosine-protein kinase FLT3 (Homo sapiens) (UniProt P36888); experiment: Residual activity at human Flt3 at 10 uM in presence of 10 uM ATP relative to control; in short: as §2
[16] = Dissociation constant, pKa of the compound; format: physicochemical
In short: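 UV-metric titration under argon at 25 ± 0.5 °C. 10 mM DMSO stock diluted into 0.15 M KCl containing 60, 50, 40 or 30 wt% MeOH, with 0.25 mM KH2PO4. Brought to pH 11.0 with 0.5 M KOH, then titrated with 0.5 M HCl to pH 4, at most 0.15 pH unit per step. UV 200-500 nm recorded after each addition; Yasuda-Shedlovsky extrapolation to zero cosolvent.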

[17] = AUC in rat at 10 mg/kg, po; format: ADME, organism-based; set-up: dose 10 mg/kg, route oral; conditions: plasma
In short: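 Rats given a single 10 mg/kg dose, intravenously or orally. The compound was given as its potassium salt, prepared with KOH in THF/water, for the in vivo work.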

[18] = target: Tyrosine-protein kinase Fyn (Homo sapiens) (UniProt P06241); experiment: Residual activity at human FYN at 10 uM in presence of 10 uM ATP relative to control; in short: as §2
[19] = target: Cytoplasmic tyrosine-protein kinase BMX (Homo sapiens) (UniProt P51813); experiment: Residual activity at human Bmx at 10 uM in presence of 10 uM ATP relative to control; in short: as §2
[20] = target: Ca2+/calmodulin-dependent protein kinase II (CaM kinase II) (Rattus norvegicus) (UniProt P11275+P08413+P15791+P11730); experiment: Residual activity at rat CaMK2 at 10 uM in presence of 10 uM ATP relative to control; format: protein assay
[21] = target: Dual specificity mitogen-activated protein kinase kinase 6 (Homo sapiens) (UniProt P52564); experiment: Residual activity at human MKK6 at 10 uM in presence of 10 uM ATP relative to control; in short: as §1
Rattus norvegicus = experiment: Volume of distribution in rat at 10 mg/kg, iv; format: ADME, organism-based; set-up: dose 10 mg/kg, route intravenous; conditions: in vivo
In short: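 Given to rats as a single 10 mg/kg intravenous dose of the potassium salt, run alongside a matching oral arm. Pharmacokinetic parameters derived were CL, AUC, Cmax, t1/2 and Vd.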

[22] = target: Protein kinase C delta type (Homo sapiens) (UniProt Q05655); experiment: Residual activity at human PKCdelta at 10 uM in presence of 10 uM ATP relative to control; in short: as §1
[23] = target: Mitogen-activated protein kinase 12 (Homo sapiens) (UniProt P53778); experiment: Residual activity at human SAPK3 at 10 uM in presence of 10 uM ATP relative to control; in short: as §1
Mitogen-activated protein kinase 12 (Homo sapiens), sequence (P53778 whole entry): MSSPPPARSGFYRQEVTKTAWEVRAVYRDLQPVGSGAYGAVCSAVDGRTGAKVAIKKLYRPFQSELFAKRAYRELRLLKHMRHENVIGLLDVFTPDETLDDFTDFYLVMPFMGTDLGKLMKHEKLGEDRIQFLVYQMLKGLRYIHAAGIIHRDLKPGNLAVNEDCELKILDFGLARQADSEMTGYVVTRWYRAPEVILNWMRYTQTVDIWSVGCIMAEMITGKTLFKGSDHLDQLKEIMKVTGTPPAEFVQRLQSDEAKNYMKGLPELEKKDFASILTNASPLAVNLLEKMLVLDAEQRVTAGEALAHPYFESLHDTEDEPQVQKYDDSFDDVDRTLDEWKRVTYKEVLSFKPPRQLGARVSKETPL

[24] = target: Rho-associated protein kinase 2 (Homo sapiens) (UniProt O75116); experiment: Residual activity at human ROCK2 at 10 uM in presence of 10 uM ATP relative to control; in short: as §1
Rho-associated protein kinase 2 (Homo sapiens), sequence (O75116 whole entry, looked up): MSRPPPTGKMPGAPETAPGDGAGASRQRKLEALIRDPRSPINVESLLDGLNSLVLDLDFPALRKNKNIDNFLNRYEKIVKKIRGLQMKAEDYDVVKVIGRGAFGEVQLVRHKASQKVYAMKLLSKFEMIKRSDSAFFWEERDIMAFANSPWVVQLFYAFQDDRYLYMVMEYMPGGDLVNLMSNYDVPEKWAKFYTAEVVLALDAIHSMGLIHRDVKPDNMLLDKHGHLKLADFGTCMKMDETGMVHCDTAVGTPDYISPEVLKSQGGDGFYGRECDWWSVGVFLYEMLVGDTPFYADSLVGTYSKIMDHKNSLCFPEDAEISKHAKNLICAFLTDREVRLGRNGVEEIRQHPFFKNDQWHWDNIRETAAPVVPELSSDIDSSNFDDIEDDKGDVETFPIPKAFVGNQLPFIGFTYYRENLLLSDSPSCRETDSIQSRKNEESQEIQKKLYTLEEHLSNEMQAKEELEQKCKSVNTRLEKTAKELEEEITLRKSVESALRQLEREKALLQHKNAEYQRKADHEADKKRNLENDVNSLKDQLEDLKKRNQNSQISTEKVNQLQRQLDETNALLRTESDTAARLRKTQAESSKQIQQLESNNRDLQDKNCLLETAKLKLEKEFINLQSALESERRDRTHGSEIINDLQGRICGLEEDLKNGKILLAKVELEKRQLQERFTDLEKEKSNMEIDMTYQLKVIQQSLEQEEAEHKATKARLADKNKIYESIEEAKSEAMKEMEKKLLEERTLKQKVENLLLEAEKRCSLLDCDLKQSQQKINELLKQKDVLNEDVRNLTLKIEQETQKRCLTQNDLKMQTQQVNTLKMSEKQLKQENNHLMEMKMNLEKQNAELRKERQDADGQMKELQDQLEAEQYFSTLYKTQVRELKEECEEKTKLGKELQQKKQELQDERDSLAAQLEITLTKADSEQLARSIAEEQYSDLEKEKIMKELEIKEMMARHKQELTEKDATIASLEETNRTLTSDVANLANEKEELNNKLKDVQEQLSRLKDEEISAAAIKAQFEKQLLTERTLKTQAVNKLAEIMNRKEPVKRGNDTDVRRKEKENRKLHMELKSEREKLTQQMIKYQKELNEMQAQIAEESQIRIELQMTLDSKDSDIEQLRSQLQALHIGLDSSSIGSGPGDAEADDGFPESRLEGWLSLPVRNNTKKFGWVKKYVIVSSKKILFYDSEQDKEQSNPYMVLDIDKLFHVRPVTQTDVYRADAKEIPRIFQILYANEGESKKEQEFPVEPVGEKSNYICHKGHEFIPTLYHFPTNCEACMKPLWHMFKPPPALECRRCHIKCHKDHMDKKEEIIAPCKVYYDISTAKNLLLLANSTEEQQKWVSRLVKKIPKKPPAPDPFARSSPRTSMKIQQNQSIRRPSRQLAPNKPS

[25] = target: Tyrosine-protein kinase Fes/Fps (Homo sapiens) (UniProt P07332); experiment: Residual activity at human Fes at 10 uM in presence of 10 uM ATP relative to control; in short: as §2
[26] = target: cAMP-dependent protein kinase (PKA) (Homo sapiens) (UniProt P22694+P17612+P22612); experiment: Residual activity at human PKA at 10 uM in presence of 10 uM ATP relative to control; format: protein assay; in short: as §1
[27] = target: Tyrosine-protein kinase Lck (Homo sapiens) (UniProt P06239); experiment: Residual activity at human Lck at 10 uM in presence of 10 uM ATP relative to control; in short: as §1
Tyrosine-protein kinase Lck (Homo sapiens), sequence (P06239 2-509 limits assumed): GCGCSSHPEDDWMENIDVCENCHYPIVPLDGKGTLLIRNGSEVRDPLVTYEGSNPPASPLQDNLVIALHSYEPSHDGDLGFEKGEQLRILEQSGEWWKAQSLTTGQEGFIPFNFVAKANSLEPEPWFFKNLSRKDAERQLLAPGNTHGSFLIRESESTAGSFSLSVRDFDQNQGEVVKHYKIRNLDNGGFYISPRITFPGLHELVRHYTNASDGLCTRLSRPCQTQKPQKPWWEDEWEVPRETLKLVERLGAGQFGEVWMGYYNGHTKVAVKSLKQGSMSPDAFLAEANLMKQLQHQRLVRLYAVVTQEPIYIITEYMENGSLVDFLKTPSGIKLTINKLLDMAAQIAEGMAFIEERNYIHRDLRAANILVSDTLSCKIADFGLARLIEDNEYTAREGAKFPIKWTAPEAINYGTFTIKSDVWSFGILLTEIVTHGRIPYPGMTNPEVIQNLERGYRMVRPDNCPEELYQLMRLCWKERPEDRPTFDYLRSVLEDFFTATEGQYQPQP

[28] = target: Protein kinase C gamma type (Homo sapiens) (UniProt P05129); experiment: Residual activity at human PKCgamma at 10 uM in presence of 10 uM ATP relative to control; in short: as §1
[29] = target: Phosphatidylinositol 4,5-bisphosphate 3-kinase catalytic subunit beta isoform (Homo sapiens, UniProt P42338); experiment: Inhibition of human PI3Kbeta
[30] = target: MAP kinase-activated protein kinase 2 (Homo sapiens) (UniProt P49137); experiment: Residual activity at human MAPKAPK2 at 10 uM in presence of 10 uM ATP relative to control; in short: as §1

RAC-alpha serine/threonine-protein kinase (Homo sapiens), sequence (P31749 whole entry): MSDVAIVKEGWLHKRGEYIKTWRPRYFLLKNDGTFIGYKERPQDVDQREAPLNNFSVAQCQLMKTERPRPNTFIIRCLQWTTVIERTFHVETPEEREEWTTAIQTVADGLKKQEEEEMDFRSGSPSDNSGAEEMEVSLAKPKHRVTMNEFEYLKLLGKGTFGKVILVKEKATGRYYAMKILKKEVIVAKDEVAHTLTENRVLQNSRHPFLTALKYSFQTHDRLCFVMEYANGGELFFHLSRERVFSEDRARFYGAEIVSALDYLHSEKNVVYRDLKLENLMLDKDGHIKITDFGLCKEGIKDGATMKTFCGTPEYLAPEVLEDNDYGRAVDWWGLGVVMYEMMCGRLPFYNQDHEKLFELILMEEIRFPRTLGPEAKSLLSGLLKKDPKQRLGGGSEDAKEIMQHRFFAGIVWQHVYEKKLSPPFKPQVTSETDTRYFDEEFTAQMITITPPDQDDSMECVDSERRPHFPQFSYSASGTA

O=C1NC(=O)/C(=C/c2ccc(-c3ccc(F)cc3O)o2)S1
Activity [1]: 97%
Activity [2]: 86%
Activity [3]: 72%
Activity [4]: 93%
IC50 [5]: > 10 µM
Activity [6]: 84%
Activity [7]: 98%
Activity [8]: 66%
Activity [9]: 66%
Activity [10]: 84%
Activity [11]: 82%
Activity [12]: 80%
metabolised at 1 h [13]: 16%
Activity [14]: 89%
Activity [15]: 93%
pKa [16]: 8.4
AUC [17]: 847 ng·h/mL
Activity [18]: 91%
Activity [19]: 102%
Activity [20]: 97%
Activity [21]: 105%
Vdss (Rattus norvegicus): 25.3 L/kg
Activity [22]: 109%
Activity [23]: 93%
Activity [24]: 90%
Activity [25]: 90%
Activity [26]: 89%
Activity [27]: 104%
Activity [28]: 107%
IC50 [29]: 20 µM
Activity [30]: 117%
